High-throughput results deposited in PubChem BioAssay by The Scripps Research Institute Molecular Screening Center.
ABHD4 inh = ABHD4 (mouse) inhibition, primary FP screen; Q8VD66; purified mABHD4, FP-Rh probe fluorescence polarization; inhibition, % at 8.92 µM; 370,000 compounds, 0.54% hits; AID 720543;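 active = inhibition exceeding the mean over every tested compound plus 3 SD, cut at about 30% in these data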;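 note: 0% = plate median of compound wells and 100% = S159A mutant with DMSO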
Target sequence (Q8VD66 whole entry, looked up): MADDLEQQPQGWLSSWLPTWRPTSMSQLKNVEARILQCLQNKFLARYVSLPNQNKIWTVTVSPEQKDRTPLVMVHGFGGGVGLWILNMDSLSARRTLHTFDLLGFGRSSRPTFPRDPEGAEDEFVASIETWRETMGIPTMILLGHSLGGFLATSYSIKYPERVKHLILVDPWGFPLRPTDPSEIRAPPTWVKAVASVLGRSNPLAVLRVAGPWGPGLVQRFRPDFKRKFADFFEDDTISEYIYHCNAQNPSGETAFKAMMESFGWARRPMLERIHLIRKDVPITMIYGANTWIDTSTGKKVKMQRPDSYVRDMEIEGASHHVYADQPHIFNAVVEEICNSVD
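Doses – 8.92 µM, single dose · Material – wild-type mouse ABHD4 protein · Replication – single well per compound (singlicate) · Measure – percent inhibition of probe binding, normalized to plate controls · Schedule – 45 min compound pre-incubation plus 60 min probe step, 25 °C · Detection – fluorescence polarization with parallel and perpendicular emission, 525/598 nm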
HTRA1 inh = inhibitors of human serine peptidase HTRA1; 340,000 compounds, 0.5% hits; AID 504803; recombinant HTRA1, FP-rhodamine activity-based probe, fluorescence polarization; inhibition, % at 5.96 µM; Q92743; in the data active = inhibition above about 36%;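 note: 0% = enzyme with DMSO and 100% = wells lacking enzyme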
PAFAH1B2 FP inh = PAFAH1B2 (human) inhibition. inhibition, % at 3.39 µM. AID 492953. 340,000 compounds, 1.2% hits. recombinant PAFAH1B2, FP-rhodamine activity probe, fluorescence polarization. P68402;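 active = inhibition above the mean of all tested compounds plus 3 SD, cut at about 24% in these data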;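 note: 0% = enzyme with DMSO and 100% = wells lacking PAFAH1B2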
pPAFAH FP inh = inhibitors of human plasma PAF acetylhydrolase (pPAFAH). inhibition, % at 3.39 µM. recombinant pPAFAH, FP-rhodamine probe fluorescence polarization. 330,000 compounds, 1.5% hits;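 active = inhibition above the mean inhibition across the screen plus 3 SD, cut at about 25% in these data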;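 note: inhibitors block binding of the rhodamine activity-based probe so polarization drops; 0% = enzyme with DMSO and 100% = wells lacking pPAFAH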
PAFAH2 FP inh = inhibitors of human PAFAH2. 340,000 compounds, 0.99% hits. Q99487. recombinant PAFAH2, FP-rhodamine activity probe, fluorescence polarization. AID 492956. inhibition, % at 3.39 µM;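 active = inhibition above the mean over all tested compounds plus 3 SD, cut at about 30% in these data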;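 note: inhibitors block probe labeling of enzyme so polarization drops; 0% = enzyme with DMSO and 100% = wells lacking PAFAH2 protein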
PAFAH1B3 FP inh = blocks human PAF acetylhydrolase 1B catalytic subunit 3 | Q15102 | recombinant PAFAH1B3, FP-rhodamine probe, fluorescence polarization | inhibition, % at 3.39 µM | 340,000 compounds, 0.28% hits | AID 492972;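 active = inhibition above the screen-wide average of all tested compounds plus 3 SD, cut at about 25% in these data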;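 note: 0% = enzyme with DMSO only and 100% = wells lacking PAFAH1B3 protein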
PAFAH2 confirm = confirmation of human PAFAH2 inhibitors; 2,300 compounds, 65% hits; shares compounds with PAFAH2 FP inh; inhibition, % at 3.39 µM; recombinant PAFAH2, FP-rhodamine activity probe, fluorescence polarization;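 active = mean inhibition over three repeats above a set limit taken from the earlier primary screen, cut at about 30% in these data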;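 note: inhibitor blocks binding of rhodamine activity probe so polarization falls; 0% = enzyme with DMSO and 100% = wells lacking PAFAH2 protein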
* hit, by the source's call; x = not tested or not shown. Most compounds without a hit are left out; they make up all but 2.8% or so of the library.

SMILES | ABHD4 inh | HTRA1 inh | PAFAH1B2 FP inh | pPAFAH FP inh | PAFAH2 FP inh | PAFAH1B3 FP inh | PAFAH2 confirm
O=C(COC(=O)/C=C/c1ccc(Br)o1)NC1CCCCC1 | -3 | 4 | 2 | 9 | 77* | 6 | 73*
CN(C(=O)COC(=O)/C=C/c1cccs1)C1CCCCC1 | 5 | -5 | 0 | 2 | 75* | 1 | 73*
COc1ccc2c(c1)CN1C(=O)N(Cc3ccccc3)S(=O)(=O)CC21 (stereo unspecified) | -7 | x | x | x | x | x | x
COC(=O)C[C@H]1CC[C@@H]2[C@H](COc3ccc(NS(C)(=O)=O)cc3C(=O)N2C)O1 | 7 | x | x | x | x | x | x
O=c1oc2ccc(Br)cc2cc1S(=O)(=O)c1ccc(F)cc1 | x | -6 | 11 | 5 | 80* | -1 | 63*
CCN(c1ccc(NC(=O)COC(=O)/C=C/c2cccs2)cc1)C(C)C | 7 | 6 | 3 | 10 | 42* | 3 | 24
CC1CCCC(C(=O)O)N1C(=O)CCSC(=O)c1ccccc1 (stereo unspecified) | 1 | 2 | 2 | 1 | 44* | 11 | 46*
Cc1ccc(Nc2ccccc2)cc1 | -2 | 3 | 7 | 6 | -4 | 18 | x
Cc1ccc(NC(=O)COC(=O)c2cccnc2Cl)cc1S(=O)(=O)N1CCOCC1 | 1 | 14 | 1 | 4 | 44* | -6 | 38*
CCOc1ccc(NS(=O)(=O)c2ccc(N)cc2)cc1 | 3 | 2 | 7 | 18 | 17 | 12 | x
O=C(CSc1nc2ccccc2nc1N1CCCC1)N1CCN(C(c2ccccc2)c2ccccc2)CC1 | 7 | x | x | x | x | x | x
O=C(CSc1nnc(-c2ccccn2)n1-c1ccccc1)c1ccc(Cl)c(Cl)c1 | -1 | x | x | x | x | x | x
NC(=O)c1ccc(NC(=O)COC(=O)CCCN2C(=O)c3cccc4cccc(c34)C2=O)cc1 | 10 | -4 | 5 | 5 | 2 | -8 | x
CC(=O)O[C@@H]1CCC[C@@]2(C(=O)N(Cc3ccccc3)c3ccc(-c4c(C)noc4C)cc32)[C@H]1NC(=O)CCc1ccccc1 | -14 | x | x | x | x | x | x
CCCCCCCCN1C(=O)[C@@H](CC(=O)NCCCN2CCCC2=O)C[C@@]2(C(=O)OC)C1=C[C@H](COCc1ccccc1)O[C@@H]2C | 2 | x | x | x | x | x | x
O=C(COC(=O)c1cccs1)Nc1ccccc1 | 4 | 4 | -5 | 8 | 77* | 4 | 78*
C=CCN1[C@H](CO)[C@H](c2ccc(C#CC3(O)CCCC3)cc2)[C@@H]1C#N | -1 | x | x | x | x | x | x
N=C1C(c2nc(-c3ccc(Cl)cc3)cs2)=C(O)CN1CCCN1CCOCC1 | 18 | 12 | 3 | 20 | 30* | 5 | 30*
COC(=O)[C@]12C[C@H](CC(=O)N3CCN(C(=O)c4ccco4)CC3)C(=O)N(Cc3ccco3)C1=C[C@H](COCc1ccccc1)O[C@@H]2C | -1 | x | x | x | x | x | x
CCCCn1c(N)c(N(CCOC)C(=O)c2cccc(N3C(=O)c4ccccc4C3=O)c2)c(=O)[nH]c1=O | 5 | 0 | -3 | 6 | 45* | 3 | -2
Nc1cc(C(F)(F)F)ccc1NCCc1ccccn1 | 2 | -2 | 6 | 7 | 64* | 5 | 52*
CCC(=O)c1ccc(OC(=O)N2CCOCC2)cc1 | 4 | 3 | 1 | 24 | 35* | 5 | 21
O=C(O)c1ccc2c(=O)n3c(nc2c1)/C(=C/c1ccc(C(F)(F)F)cc1)CC3 | -6 | -7 | 2 | 2 | -63 | 5 | x
O=c1c2c(nc3nc(Cc4ccccc4)[nH]n13)CCC2 | 5 | -2 | -3 | 7 | 67* | 7 | 59*
CCc1sc(/C=C(/C#N)C(N)=S)cc1[N+](=O)[O-] | 18 | 11 | 12 | x | 31* | 10 | 25
Cc1ccccc1CSc1nnc(NC(=O)C2COc3ccccc3O2)s1 (stereo unspecified) | -7 | -5 | 5 | 2 | 6 | 1 | x
CC(C)(C)c1ccc(C(=O)Nc2cccc3ncccc23)cc1 | -4 | -3 | 3 | 1 | 0 | 0 | x
COc1ccc(NC2CC(=O)N(c3ccccc3)C2=O)cc1 (stereo unspecified) | -4 | -3 | 7 | 0 | 41* | 4 | 2
O=C(CC12CC3CC(CC(C3)C1)C2)NCC(=O)N1CCCC1 | 2 | 9 | 8 | 13 | 75* | 0 | 71*
COc1ccc(CN(C)C(=O)c2ccc(NS(=O)(=O)c3ccc(F)cc3)cc2)c(OC)c1 | -12 | 0 | 0 | 21 | 2 | 5 | x
